The record followed here is ChEMBL document CHEMBL1144694, “Identification of 4-(4-aminopiperidin-1-yl)-7H-pyrrolo[2,3-d]pyrimidines as selective inhibitors of protein kinase B through fragment elaboration” (J Med Chem, 2008).

A short description of data set [1]: Growth inhibition of human PC3M cells by SRB assay. Format: functional, cell-based. The conditions noted are these: PC-3M.
The target of data set [2] is RAC-beta serine/threonine-protein kinase (Homo sapiens, UniProt P31751). The experiment in a line: Inhibition of PKBbeta recombinant by radiometric filter binding assay.
A short description of data set [3]: Inhibition of recombinant catalytic subunit PKA by radiometric filter binding assay.
The nature of data set [4]: Selectivity for PKBbeta over PKA.
The nature of data set [5]: Growth inhibition of human U87MG cells by SRB assay. In kind it is functional, cell-based, U-87MG ATCC. The conditions noted are these: U-87 MG. Background: In SRB staining, fixed cells bind dye roughly in proportion to their protein.
Data set [6] has as its system Plasma. The data set is described as follows: Drug level in BALB/c mouse plasma at 25 mg/kg, po. The conditions noted are these: in vivo. In kind it is ADME, organism-based. The arrangement: dose 25 mg/kg, route oral. An outline of the steps: (§1)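 Female BALB/c mice dosed at 25 mg kg^-1 intravenously or orally, compound in 10% DMSO 0.1% Tween-20 in saline. Plasma concentrations measured over time to derive T1/2, Tmax, Cmax, AUC, Vss and plasma clearance.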

In data set [7] the test system is Mus musculus. The data set is described as follows: Half life in BALB/c mouse at 25 mg/kg, iv. Format: ADME, organism-based. The arrangement: dose 25 mg/kg, route intravenous. The conditions noted are these: in vivo. An outline of the steps:
as §1

Data set [8] is described as follows: Metabolic stability in BALB/c mouse liver microsomes at 10 uM after 30 mins. The note with it: read-out: Stability. Format: ADME, Microsome. An outline of the steps: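 Incubated at 10 µM for 30 min in mouse liver microsomes competent for phase I and phase II metabolism. Parent remaining quantified by LC-MS/MS, with metabolite identification.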
A short description of data set [9]: AUC in BALB/c mouse at 25 mg/kg, po. Format: ADME, organism-based. The arrangement: dose 25 mg/kg, route oral. The note with it: plasma. An outline of the steps: as §1
Data set [10] can be described thus: Cmax in BALB/c mouse at 25 mg/kg, po. Format: ADME, organism-based. Details: dose 25 mg/kg, route oral. The conditions noted are these: in vivo. In a few lines: as §1
In data set [11] the target is T1, Ribosomal protein S6 kinase beta-1 (Homo sapiens, UniProt P23443). The data set is described as follows: Inhibition of p70S6K by radiometric filter binding assay. An outline of the steps:
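IC50 for p70S6K kinase activity measured in a radiometric filter binding assay.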
Target sequence in this assay (P23443 whole entry): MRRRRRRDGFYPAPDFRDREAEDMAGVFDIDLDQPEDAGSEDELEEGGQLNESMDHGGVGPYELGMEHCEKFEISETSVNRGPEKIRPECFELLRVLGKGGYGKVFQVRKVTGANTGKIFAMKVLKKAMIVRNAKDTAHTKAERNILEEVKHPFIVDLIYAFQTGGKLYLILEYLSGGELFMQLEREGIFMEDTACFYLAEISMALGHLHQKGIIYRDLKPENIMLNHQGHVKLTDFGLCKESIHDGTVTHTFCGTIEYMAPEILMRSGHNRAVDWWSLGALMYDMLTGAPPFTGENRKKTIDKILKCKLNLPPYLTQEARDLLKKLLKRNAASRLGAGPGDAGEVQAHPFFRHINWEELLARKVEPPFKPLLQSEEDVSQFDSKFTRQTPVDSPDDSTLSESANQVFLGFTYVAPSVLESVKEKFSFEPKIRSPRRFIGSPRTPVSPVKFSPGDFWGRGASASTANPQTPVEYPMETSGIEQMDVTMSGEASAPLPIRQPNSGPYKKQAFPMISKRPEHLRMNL

A short description of data set [12]: Tmax in BALB/c mouse at 25 mg/kg, iv. Format: ADME, organism-based. Details: dose 25 mg/kg, route intravenous. The conditions noted are these: in vivo. In a few lines:
as §1

The nature of data set [13]: Tmax in BALB/c mouse at 25 mg/kg, po. In kind it is ADME, organism-based. Details: dose 25 mg/kg, route oral. The conditions noted are these: in vivo. An outline of the steps:
as §1

Data set [14] has as its system Mus musculus. The experiment in a line: Volume of distribution at steady state in BALB/c mouse at 25 mg/kg, iv. In kind it is ADME, organism-based. Details: dose 25 mg/kg, route intravenous. The note with it: in vivo. An outline of the steps: as §1
Data set [15] is described as follows: Cmax in BALB/c mouse at 25 mg/kg, iv. The note with it: in vivo. The arrangement: dose 25 mg/kg, route intravenous. Format: ADME, organism-based. In a few lines: as §1
Data set [16] in a line: AUC in BALB/c mouse at 25 mg/kg, iv. Format: ADME, organism-based. Details: dose 25 mg/kg, route intravenous. The conditions noted are these: plasma. In a few lines:
as §1

The subject of data set [17] is Mus musculus. The data set is described as follows: Clearance in BALB/c mouse plasma at 25 mg/kg, iv. The note with it: in vivo. Details: dose 25 mg/kg, route intravenous. Format: ADME, organism-based. In a few lines:
as §1

Data set [18] in a line: Metabolic stability in human liver microsomes at 10 uM after 30 mins. Format: ADME, Microsome. The note with it: read-out: Stability. In a few lines: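 Human liver microsomes with cofactors for phase I metabolism, compound at 10 µM for 30 min. Percent parent remaining measured by LC-MS/MS.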
A general note: Microsomes from liver hold many membrane-bound enzymes, among them those of drug oxidation.

The nature of data set [19]: Oral bioavailability in BALB/c mouse at 25 mg/kg. In kind it is ADME, organism-based. The conditions noted are these: in vivo.
Data set [20] can be described thus: Half life in BALB/c mouse at 25 mg/kg, po. Format: ADME, organism-based. The arrangement: dose 25 mg/kg, route oral. The note with it: in vivo. In a few lines:
as §1

Data set [21] addresses T1, Ribosomal protein S6 kinase beta-1. The data set is described as follows: Inhibition of p70S6K at 1 uM. In a few lines: (§2)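 Screen against a panel of 21 kinases, percent inhibition at 1 µM compound.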
Target sequence in this assay (P23443 whole entry, looked up): as the sequence (P23443 whole entry) above
Data set [22] addresses Receptor-type tyrosine-protein kinase FLT3 (Homo sapiens) (UniProt P36888). The experiment in a line: Inhibition of FLT3 at 1 uM. An outline of the steps: as §2
The target of data set [23] is Proto-oncogene tyrosine-protein kinase Src (Homo sapiens) (UniProt P12931). The experiment in a line: Inhibition of SRC at 1 uM. An outline of the steps: as §2
Data set [24] can be described thus: Inhibition of PKC at 1 uM. An outline of the steps: as §2
The target in data set [25] is T2, Serine/threonine-protein kinase Chk1 (Homo sapiens) (UniProt O14757).
T2 sequence (whole entry): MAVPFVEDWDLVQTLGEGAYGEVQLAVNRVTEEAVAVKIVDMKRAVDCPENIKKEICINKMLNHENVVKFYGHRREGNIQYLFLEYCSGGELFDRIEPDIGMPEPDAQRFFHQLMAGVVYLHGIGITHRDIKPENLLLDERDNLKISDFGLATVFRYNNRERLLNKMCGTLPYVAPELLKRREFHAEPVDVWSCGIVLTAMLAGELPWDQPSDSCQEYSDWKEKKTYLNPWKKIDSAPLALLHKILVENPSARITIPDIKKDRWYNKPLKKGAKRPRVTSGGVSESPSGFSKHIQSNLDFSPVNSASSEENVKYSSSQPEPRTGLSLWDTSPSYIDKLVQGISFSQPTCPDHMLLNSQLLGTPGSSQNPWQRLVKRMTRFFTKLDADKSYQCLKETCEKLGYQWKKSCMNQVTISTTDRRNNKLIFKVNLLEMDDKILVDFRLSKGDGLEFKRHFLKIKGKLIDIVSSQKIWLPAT
The data set is described as follows: Inhibition of CHK1 at 1 uM. An outline of the steps:
as §2

Data set [26] has as its target Rho-associated protein kinase 2 (Homo sapiens) (UniProt O75116). The experiment in a line: Inhibition of ROCK2 at 1 uM. An outline of the steps: as §2
For data set [27], the target named is Ribosomal protein S6 kinase alpha-2 (Homo sapiens) (UniProt Q15349). The experiment in a line: Inhibition of RSK2 at 1 uM. An outline of the steps:
as §2

Data set [28] concerns the target Serine/threonine-protein kinase Chk2 (Homo sapiens) (UniProt O96017). The data set is described as follows: Inhibition of CHK2 at 1 uM. In a few lines: as §2

Some results are limits rather than exact numbers.

Sequence of RAC-beta serine/threonine-protein kinase (P31751 whole entry): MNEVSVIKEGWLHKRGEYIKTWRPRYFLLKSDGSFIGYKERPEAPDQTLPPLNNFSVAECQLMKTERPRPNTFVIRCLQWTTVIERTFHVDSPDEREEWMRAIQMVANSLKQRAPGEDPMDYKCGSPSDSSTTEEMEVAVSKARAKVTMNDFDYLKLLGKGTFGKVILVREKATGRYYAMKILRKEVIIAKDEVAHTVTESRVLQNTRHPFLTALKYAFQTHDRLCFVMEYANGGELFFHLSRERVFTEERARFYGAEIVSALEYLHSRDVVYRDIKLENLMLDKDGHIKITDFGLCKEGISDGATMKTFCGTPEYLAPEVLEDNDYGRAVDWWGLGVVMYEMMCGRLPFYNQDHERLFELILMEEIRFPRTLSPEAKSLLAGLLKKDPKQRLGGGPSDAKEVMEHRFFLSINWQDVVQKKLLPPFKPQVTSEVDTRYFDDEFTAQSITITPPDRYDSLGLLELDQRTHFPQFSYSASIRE
Sequence of Rho-associated protein kinase 2 (Homo sapiens) (O75116 whole entry, looked up): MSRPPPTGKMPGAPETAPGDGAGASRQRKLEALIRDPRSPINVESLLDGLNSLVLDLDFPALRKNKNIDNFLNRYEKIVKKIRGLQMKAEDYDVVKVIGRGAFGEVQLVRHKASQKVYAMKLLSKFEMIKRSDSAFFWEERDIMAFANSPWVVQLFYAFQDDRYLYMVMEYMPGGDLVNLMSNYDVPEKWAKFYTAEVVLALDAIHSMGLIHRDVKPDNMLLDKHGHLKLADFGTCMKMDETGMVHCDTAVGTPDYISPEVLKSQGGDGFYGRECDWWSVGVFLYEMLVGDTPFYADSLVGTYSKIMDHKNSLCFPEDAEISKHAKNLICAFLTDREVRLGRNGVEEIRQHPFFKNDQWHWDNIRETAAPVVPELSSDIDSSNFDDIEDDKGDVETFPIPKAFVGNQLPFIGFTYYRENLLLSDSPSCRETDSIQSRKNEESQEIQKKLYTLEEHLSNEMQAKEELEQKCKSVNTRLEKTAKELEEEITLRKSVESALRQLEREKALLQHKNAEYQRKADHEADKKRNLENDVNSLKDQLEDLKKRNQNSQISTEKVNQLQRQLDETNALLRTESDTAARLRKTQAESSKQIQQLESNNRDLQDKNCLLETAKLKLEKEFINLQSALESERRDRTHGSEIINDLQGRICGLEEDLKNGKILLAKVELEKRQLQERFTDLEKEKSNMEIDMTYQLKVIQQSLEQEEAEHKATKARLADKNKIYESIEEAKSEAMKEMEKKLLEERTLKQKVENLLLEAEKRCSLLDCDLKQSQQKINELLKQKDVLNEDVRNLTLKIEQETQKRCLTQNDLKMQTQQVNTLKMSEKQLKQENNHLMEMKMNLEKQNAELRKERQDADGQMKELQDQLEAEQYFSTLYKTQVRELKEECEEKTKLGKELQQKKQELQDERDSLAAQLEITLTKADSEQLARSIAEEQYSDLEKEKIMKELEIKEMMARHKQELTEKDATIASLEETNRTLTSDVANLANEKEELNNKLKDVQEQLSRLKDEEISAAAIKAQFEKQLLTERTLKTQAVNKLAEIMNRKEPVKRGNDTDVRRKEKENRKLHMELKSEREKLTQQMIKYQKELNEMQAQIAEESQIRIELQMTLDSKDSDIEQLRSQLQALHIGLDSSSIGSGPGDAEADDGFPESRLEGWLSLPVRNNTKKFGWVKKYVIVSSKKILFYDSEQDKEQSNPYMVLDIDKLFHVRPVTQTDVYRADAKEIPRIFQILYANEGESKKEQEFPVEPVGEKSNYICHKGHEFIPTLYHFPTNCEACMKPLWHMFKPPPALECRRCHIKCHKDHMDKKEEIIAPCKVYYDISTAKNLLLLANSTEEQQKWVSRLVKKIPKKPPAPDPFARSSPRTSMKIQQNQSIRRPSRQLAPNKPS
Sequence of Serine/threonine-protein kinase Chk2 (Homo sapiens) (O96017 whole entry): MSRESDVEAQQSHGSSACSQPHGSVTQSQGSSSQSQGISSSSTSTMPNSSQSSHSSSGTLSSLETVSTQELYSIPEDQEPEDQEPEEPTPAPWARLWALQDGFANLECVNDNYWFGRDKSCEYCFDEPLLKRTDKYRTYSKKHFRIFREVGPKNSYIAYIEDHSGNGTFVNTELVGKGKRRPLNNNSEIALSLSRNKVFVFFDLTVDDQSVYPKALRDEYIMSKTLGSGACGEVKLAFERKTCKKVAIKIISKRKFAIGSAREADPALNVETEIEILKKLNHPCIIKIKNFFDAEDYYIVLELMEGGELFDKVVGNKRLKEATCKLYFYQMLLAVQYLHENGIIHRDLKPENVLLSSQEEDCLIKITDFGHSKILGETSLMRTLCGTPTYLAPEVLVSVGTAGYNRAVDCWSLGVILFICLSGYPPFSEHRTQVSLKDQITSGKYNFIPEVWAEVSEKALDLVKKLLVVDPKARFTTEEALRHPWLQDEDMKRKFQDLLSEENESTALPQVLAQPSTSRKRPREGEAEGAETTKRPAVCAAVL
Sequence of Proto-oncogene tyrosine-protein kinase Src (Homo sapiens) (P12931 2-536 limits assumed): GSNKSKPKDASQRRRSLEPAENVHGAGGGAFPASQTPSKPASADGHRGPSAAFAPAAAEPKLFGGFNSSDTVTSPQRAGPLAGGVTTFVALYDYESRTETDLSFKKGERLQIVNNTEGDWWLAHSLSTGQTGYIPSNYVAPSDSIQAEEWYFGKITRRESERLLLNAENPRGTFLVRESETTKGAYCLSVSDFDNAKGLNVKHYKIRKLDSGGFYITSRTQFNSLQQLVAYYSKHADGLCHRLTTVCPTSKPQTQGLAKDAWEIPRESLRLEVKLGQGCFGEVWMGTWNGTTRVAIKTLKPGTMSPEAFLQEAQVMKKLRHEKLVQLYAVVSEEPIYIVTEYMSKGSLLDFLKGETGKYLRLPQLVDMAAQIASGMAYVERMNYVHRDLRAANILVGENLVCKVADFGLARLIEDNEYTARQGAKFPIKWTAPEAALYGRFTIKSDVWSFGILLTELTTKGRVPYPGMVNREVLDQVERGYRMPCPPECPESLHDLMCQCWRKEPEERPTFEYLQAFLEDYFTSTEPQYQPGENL
Sequence of Receptor-type tyrosine-protein kinase FLT3 (Homo sapiens) (P36888 whole entry): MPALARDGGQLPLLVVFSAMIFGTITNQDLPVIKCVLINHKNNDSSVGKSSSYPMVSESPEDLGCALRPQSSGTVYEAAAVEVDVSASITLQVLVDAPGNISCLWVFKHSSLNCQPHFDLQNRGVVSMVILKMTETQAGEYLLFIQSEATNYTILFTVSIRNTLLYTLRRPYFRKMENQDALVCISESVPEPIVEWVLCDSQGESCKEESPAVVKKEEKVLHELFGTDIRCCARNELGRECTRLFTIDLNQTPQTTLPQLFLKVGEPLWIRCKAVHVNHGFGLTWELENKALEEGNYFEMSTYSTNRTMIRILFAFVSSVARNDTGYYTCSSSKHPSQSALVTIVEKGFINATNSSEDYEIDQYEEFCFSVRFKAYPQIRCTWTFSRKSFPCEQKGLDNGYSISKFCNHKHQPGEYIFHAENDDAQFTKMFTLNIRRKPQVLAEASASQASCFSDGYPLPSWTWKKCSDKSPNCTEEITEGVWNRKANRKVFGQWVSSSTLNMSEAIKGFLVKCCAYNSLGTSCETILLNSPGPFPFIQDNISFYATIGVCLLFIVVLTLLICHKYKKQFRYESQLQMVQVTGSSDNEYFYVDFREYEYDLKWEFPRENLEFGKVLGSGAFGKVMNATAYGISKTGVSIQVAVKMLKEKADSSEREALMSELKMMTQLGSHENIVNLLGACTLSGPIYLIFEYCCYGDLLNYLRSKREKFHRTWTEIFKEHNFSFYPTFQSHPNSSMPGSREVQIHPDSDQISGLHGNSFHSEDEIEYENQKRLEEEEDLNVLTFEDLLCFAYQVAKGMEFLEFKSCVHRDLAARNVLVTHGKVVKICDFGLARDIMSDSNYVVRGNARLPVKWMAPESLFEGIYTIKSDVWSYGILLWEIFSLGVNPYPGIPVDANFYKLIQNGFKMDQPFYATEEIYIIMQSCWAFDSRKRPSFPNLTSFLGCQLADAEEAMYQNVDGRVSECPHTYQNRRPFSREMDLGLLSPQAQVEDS

As a reminder, the IC50 is the concentration that inhibits the measured activity by half. For `NCC1(Cc2ccc(Cl)cc2)CCN(c2ncnc3[nH]cnc23)CC1`, the IC50 in data set [1] worked out at 20000 nM; in [2] it was 3 nM; in data set [3], 7 nM.

`NCC1CCN(c2ncnc3[nH]ccc23)CC1`: the results for the IC50 in data set [1], in data set [2] and in data set [3] were 32000 nM, 770 nM and 460 nM, respectively.

For the compound `NCC1CCN(c2ncnc3[nH]ncc23)CC1`, the figures for the IC50 in [1], in data set [2] and in data set [3] were above 50000 nM, 920 nM and 2400 nM, respectively.

Consider `Cc1nc2ncnc(N3CCC(N)CC3)c2[nH]1`, for which the IC50 in data set [2] came out at 110000 nM.

Take `NC(c1ccccc1)C1CCN(c2ncnc3[nH]ccc23)CC1` (stereo not given): the results for the IC50 in data set [1], in [2] and in data set [3] were 38000 nM, 246 nM and 726 nM, respectively.

On to `NC1CCN(c2ccnc3[nH]ccc23)CC1`, for which the results for the IC50 in data set [1], in [2] and in data set [3] were 31000 nM, 880 nM and 1930 nM, respectively.

For the compound `NCC1(c2ccc(Cl)cc2)CCN(c2ncnc3[nH]cnc23)CC1`, the IC50 turned out to be 5700 nM in [1], 16 nM in data set [2] and 3 nM in data set [3].

As to `NC1(Cc2ccc(Cl)cc2)CCN(c2ncnc3[nH]cnc23)CC1`, the IC50 in [1] was above 50000 nM; in [2], 25 nM; in data set [3] it was 286 nM. The Selectivity ratio in [4] amounted to 11.

As to `NCC1(Cc2ccc(Cl)cc2)CCN(c2ncnc3[nH]ccc23)CC1`, the IC50 in data set [5] turned out to be 4300 nM; in [1] it was 15000 nM; in data set [2], 5 nM; in data set [3] it was 9 nM.

With `NC(c1ccc(Cl)cc1)C1CCN(c2ncnc3[nH]ccc23)CC1` (stereo not given), the half-maximal inhibitory concentration (IC50) was found to be 6000 nM in data set [5], 7400 nM in data set [1], 25 nM in [2] and 54 nM in [3].

Broadly, the AUC is the area under the concentration-time curve, a measure of exposure. A higher AUC goes with high exposure. One may read the Cmax as the peak of the concentration-time curve. A word on the Tmax: it is the time from dosing to the highest level. A word on the Vdss: it is a proportionality between amount in the body and measured concentration, not a real space. For orientation: clearance means the volume of plasma or blood freed of the substance per unit of time. Low readings indicate inefficient removal, high ones efficient removal. As a reminder, the bioavailability is dose-corrected exposure relative to a reference, in per cent. High values mean good availability, low ones poor availability. A word on the half-life: it is how long it takes for the measured level to halve. Low readings indicate fast loss, high ones slow loss. Take `NC1(Cc2ccc(Cl)cc2)CCN(c2ncnc3[nH]ccc23)CC1`: in data set [6], the concentration was 432 nM. Moreover, in data set [7], the t1/2 came to 57 min. For the same compound, the remaining at 0.5 h, 10 µM turned out to be 87% in [8] and 79% in [18]. The values for the AUC in data set [9] and in data set [16] were 0.392 µM·h and 4.62 µM·h, respectively. Moreover, the IC50 came to 5000 nM in [5], 12000 nM in [1] and 120 nM in data set [11]. The figures for the Cmax in data set [10] and in data set [15] were 432 nM and 6360 nM, respectively. Further, the Tmax stood at 4.98 min in [12] and 30 min in data set [13]. Moreover, the Vdss in [14] is 0.25 L. Moreover, in data set [17], the clearance is 0.325 L/h. The compound further yielded a bioavailability in data set [19] of 8.5%. The half-life in data set [20] was 34.2 min.

`NC(=O)C1CCN(c2ncnc3[nH]cnc23)CC1`: the IC50 in data set [2] worked out at 41000 nM.

Consider `NC1CCN(c2ncnc3[nH]ncc23)CC1`, for which the values for the IC50 in data set [1], in data set [2] and in [3] were 38000 nM, 830 nM and 7300 nM, respectively.

Broadly, the inhibition is the change of the read-out against control, counted positive when it falls. For the compound `NCC1(c2ccc(Cl)cc2)CCN(c2ncnc3[nH]ccc23)CC1`, the inhibition in [21], in data set [22], in data set [23], in [24], in data set [25] and in data set [26] was above 60% each time. For the same compound, the inhibition in [27] and in data set [28] was above 60% each time. The IC50 was determined as 520 nM in data set [5], 1000 nM in data set [1], 8 nM in data set [2] and 5 nM in data set [3].

On to `O=S(=O)(NCCNC/C=C/c1ccc(Br)cc1)c1cccc2cnccc12`, for which the IC50 stood at 18000 nM in data set [1] and 5300 nM in [3].

Regarding `NC(c1ccc(Cl)cc1)C1CCN(c2ccnc3[nH]ccc23)CC1` (stereo not given), the IC50 in data set [5] was 3500 nM; in data set [1] it was 5300 nM; in data set [2], 12 nM; in [3], 3 nM.

As to `NCC1CCN(c2ncnc3[nH]cnc23)CC1`, the IC50 was above 50000 nM in data set [1], 290 nM in data set [2] and 890 nM in data set [3].

`c1nc(N2CCCCC2)c2nc[nH]c2n1`: the IC50 in data set [2] came out at 59000 nM.

For the compound `NCC1(c2ccc(Cl)cc2)CCN(c2ccnc3[nH]ccc23)CC1`, the IC50 in data set [1] was 16000 nM; in data set [2], 25 nM; in data set [3], 3 nM.

Regarding `NC1(c2ccc(Cl)cc2)CCN(c2ncnc3[nH]cnc23)CC1`, the IC50 is above 50000 nM in [1], 7 nM in data set [2] and 23 nM in [3].

In the case of `NC(c1ccc(Cl)cc1)C1CCN(c2ncnc3[nH]cnc23)CC1` (stereo not given), the IC50 in [1] amounted to 23000 nM; in [2], 71 nM; in data set [3], 27 nM.

With `NC1CCN(c2ncnc3[nH]ccc23)CC1`, the IC50 came out at 48000 nM in [1], 180 nM in data set [2] and 1550 nM in data set [3].

`NC1(c2ccc(Cl)cc2)CCN(c2ncnc3[nH]ccc23)CC1`: the IC50 in data set [5] turned out to be 4700 nM; in [1], 8000 nM; in data set [2], 7 nM; in data set [3], 15 nM.
